# In ChEMBL document CHEMBL1777717, “Potent and selective oxindole-based vasopressin 1b receptor antagonists with improved pharmacokinetic properties” (Bioorg Med Chem Lett, 2011):
# Columns and labels:
# [1] = Volume of distribution at steady state in rat at 2 mg/kg, iv; assay type: ADME, organism-based; parameters: dose 2 mg/kg, route intravenous; conditions: in vivo, read-out: Vdss
# [2] = Terminal half life in rat at 2 mg/kg, iv; assay type: ADME, organism-based; parameters: dose 2 mg/kg, route intravenous; conditions: in vivo, read-out: beta t1/2 (converted)
# [3] = Intrinsic clearance in human liver microsomes measured up to 40 mins by HPLC-MS method; assay type: ADME, Microsome
# How it was run: (§1)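 Intrinsic clearance determined by liver microsome incubation using a previously published procedure, reported in µL/min/mg; each value is the mean of at least two experiments.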
# [4] = Intrinsic clearance in rat liver microsomes measured up to 40 mins by HPLC-MS method; assay type: ADME, Microsome; how it was run: as §1
# [5] = Ratio of AUC in brain to plasma in rat at 10 mg/kg, ip; assay type: ADME, organism-based; parameters: dose 10 mg/kg, route intraperitoneal; conditions: brain and plasma, read-out: Ratio AUC
# [6] = Oral bioavailability in rat plasma at 10 mg/kg; assay type: ADME, organism-based
# [7] = Clearance in rat plasma at 2 mg/kg, iv; assay type: ADME, organism-based; parameters: dose 2 mg/kg, route intravenous
# Vasopressin V1b receptor = target: T1, Vasopressin V1b receptor (Homo sapiens, UniProt P47901); experiment: Displacement of [3H]AVP from human vasopressin V1b receptor expressed in CHO cells by scintillation counting; assay type: cell-based
# T1 sequence (P47901 whole entry): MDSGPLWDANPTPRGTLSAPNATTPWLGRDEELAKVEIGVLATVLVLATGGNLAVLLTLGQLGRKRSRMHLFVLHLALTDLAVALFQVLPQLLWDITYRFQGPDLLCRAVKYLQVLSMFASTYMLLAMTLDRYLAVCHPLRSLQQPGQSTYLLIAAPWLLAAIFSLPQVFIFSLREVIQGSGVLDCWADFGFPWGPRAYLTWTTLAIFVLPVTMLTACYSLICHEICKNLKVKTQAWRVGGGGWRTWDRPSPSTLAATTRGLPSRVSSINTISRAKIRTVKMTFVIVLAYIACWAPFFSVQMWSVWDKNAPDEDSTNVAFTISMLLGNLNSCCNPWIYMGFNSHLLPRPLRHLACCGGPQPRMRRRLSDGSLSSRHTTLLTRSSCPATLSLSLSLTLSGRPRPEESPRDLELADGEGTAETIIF
# Oxytocin receptor = target: T2, Oxytocin receptor (Homo sapiens, UniProt P30559); experiment: Displacement of radiolabeled oxytocin from human oxytocin receptor expressed in CHO cells by scintillation counting; assay type: cell-based
# T2 sequence (P30559 whole entry): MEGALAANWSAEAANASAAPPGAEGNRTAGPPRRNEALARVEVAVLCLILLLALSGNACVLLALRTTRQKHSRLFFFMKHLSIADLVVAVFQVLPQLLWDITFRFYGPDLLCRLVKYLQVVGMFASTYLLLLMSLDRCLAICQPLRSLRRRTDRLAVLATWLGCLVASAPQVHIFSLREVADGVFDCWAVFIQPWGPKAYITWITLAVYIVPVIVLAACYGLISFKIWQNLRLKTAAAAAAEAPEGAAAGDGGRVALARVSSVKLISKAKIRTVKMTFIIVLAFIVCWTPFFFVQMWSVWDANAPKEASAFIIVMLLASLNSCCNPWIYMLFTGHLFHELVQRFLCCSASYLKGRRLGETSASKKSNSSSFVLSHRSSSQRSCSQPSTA
# How it was run: (§2)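 Ki from radioligand displacement at the human receptor, run per a previously published protocol; each value is the mean of at least two experiments.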
# Vasopressin V2 receptor = Vasopressin V2 receptor (Homo sapiens, UniProt P30518); experiment: Displacement of [3H]AVP from human vasopressin V2 receptor expressed in CHO cells by scintillation counting; assay type: cell-based; how it was run: as §2
# Chain of Vasopressin V2 receptor (P30518 whole entry): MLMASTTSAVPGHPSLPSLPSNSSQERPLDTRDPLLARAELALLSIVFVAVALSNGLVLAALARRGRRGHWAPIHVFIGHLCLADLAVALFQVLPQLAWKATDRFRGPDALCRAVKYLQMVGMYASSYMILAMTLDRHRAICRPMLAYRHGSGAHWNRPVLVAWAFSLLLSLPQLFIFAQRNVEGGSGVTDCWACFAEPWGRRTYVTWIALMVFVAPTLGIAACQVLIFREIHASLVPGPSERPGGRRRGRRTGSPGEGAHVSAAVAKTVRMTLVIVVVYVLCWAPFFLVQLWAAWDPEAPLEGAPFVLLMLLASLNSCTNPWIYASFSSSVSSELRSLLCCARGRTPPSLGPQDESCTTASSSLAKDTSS
# Vasopressin V1a receptor = Vasopressin V1a receptor (Homo sapiens, UniProt P37288); experiment: Displacement of [3H]AVP from human vasopressin V1a receptor expressed in CHO cells by scintillation counting; assay type: cell-based; how it was run: as §2
# Chain of Vasopressin V1a receptor (P37288 whole entry): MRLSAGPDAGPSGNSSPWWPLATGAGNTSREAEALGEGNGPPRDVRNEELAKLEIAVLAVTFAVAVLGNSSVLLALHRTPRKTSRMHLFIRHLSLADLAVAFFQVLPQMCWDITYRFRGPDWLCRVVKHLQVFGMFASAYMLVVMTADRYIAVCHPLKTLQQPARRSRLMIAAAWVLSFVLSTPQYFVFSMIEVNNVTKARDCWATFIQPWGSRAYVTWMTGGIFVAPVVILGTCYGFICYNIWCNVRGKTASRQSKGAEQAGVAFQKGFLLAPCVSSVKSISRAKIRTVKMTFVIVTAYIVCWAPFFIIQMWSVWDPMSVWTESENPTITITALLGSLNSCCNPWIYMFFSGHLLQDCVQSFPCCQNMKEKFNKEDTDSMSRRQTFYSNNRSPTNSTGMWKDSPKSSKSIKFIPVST
# Homo sapiens [8] = organism: Homo sapiens; experiment: Selectivity ratio of Ki for human vasopressin V1b receptor over Ki for human oxytocin receptor
# Homo sapiens [9] = organism: Homo sapiens; experiment: Selectivity ratio of Ki for human vasopressin V1b receptor over Ki for human vasopressin V1a receptor
# Homo sapiens [10] = organism: Homo sapiens; experiment: Selectivity ratio of Ki for human vasopressin V1b receptor over Ki for human vasopressin V2 receptor
Compound,Vd [1] [L/kg],half-life [2] [min],microsomal CLint [3] [µL/min/mg],microsomal CLint [4] [µL/min/mg],Kp [5],bioavailability [6] [%],clearance [7] [mL/min/kg],Ki (Vasopressin V1b receptor) [nM],Ki (Oxytocin receptor) [nM],Ki (Vasopressin V2 receptor) [nM],Ki (Vasopressin V1a receptor) [nM],Ratio Ki (Homo sapiens [8]),Ratio Ki (Homo sapiens [9]),Ratio Ki (Homo sapiens [10])
COc1ccc(S(=O)(=O)N2C(=O)[C@@](c3ccccc3OC)(N3C[C@H](O)C[C@H]3C(=O)N(C)C)c3cc(Cl)ccc32)c(OC)c1,2.8,30,343,432,0.03,12,86.7,–,–,–,–,–,–,–
COc1ccc(S(=O)(=O)N2C(=O)[C@@](c3cccnc3OC)(N3CCCC3c3cccs3)c3cc(Cl)ccc32)c(OC)c1 (mixture of isomers),–,–,–,–,–,–,–,> 10000,–,–,–,–,–,–
COc1ccc(S(=O)(=O)N2C(=O)[C@@](c3cc(CN4CCCC4)ccc3OC)(N3CCC[C@H]3c3ncco3)c3cc(Cl)ccc32)cc1,–,–,80,164,–,–,–,1.2,170,> 1000,193,–,–,–
COc1ccc(S(=O)(=O)N2C(=O)[C@@](c3cccnc3OC)(N3CCC[C@H]3C(=O)N(C)C)c3cc(Cl)ccc32)c(OC)c1,–,–,359,446,–,–,–,3.8,62,> 1000,219,–,–,–
COc1ccc(S(=O)(=O)N2C(=O)[C@@](c3cc(CN4CCCC4)ccc3OC)(N3CCC[C@H]3C(=O)N(C)C)c3cc(Cl)ccc32)c(OC)c1,–,–,394,148,–,–,–,0.26,29,> 1000,74,–,–,–
COc1ccc(S(=O)(=O)N2C(=O)[C@@](c3cc(CN4CCN(C)CC4)ccc3OC)(N3CCC[C@H]3C(=O)N(C)C)c3cc(Cl)ccc32)cc1,–,–,414,78,–,–,–,0.03,20,> 1000,13,> 100,> 100,> 100
COc1ccc(S(=O)(=O)N2C(=O)[C@@](c3cnccc3OC)(N3C[C@H](O)C[C@H]3C(=O)N(C)C)c3cc(Cl)ccc32)c(OC)c1,–,–,158,413,–,–,–,2.1,–,> 1000,49,–,–,–
COc1ccc(S(=O)(=O)N2C(=O)[C@@](c3cccnc3OC)(N3C[C@H](O)C[C@H]3C(=O)N(C)C)c3cc(Cl)ccc32)c(OC)c1,–,–,323,446,–,–,–,1.3,42,618,55,–,–,–
COc1ccc(S(=O)(=O)N2C(=O)[C@@](c3cccnc3OC)(N3CCC[C@H]3c3ncco3)c3cc(Cl)ccc32)cc1,–,–,75,356,–,–,–,20,–,–,–,–,–,–
COc1ccc(S(=O)(=O)N2C(=O)[C@@](c3nccnc3OC)(N3C[C@H](O)C[C@H]3C(=O)N(C)C)c3cc(Cl)ccc32)c(OC)c1,–,–,302,1030,–,–,–,26,271,> 1000,500,–,–,–
COc1ccc(S(=O)(=O)N2C(=O)[C@@](c3cccnc3OC)(N3CCCC3c3ncco3)c3cc(Cl)ccc32)c(OC)c1 (mixture of isomers),–,–,–,–,–,–,–,101,–,–,–,–,–,–
COc1ccc(S(=O)(=O)N2C(=O)[C@@](c3cc(CN(C)C)ccc3OC)(N3CCC[C@H]3c3ncco3)c3cc(Cl)ccc32)cc1,–,–,204,217,–,–,–,2,115,> 1000,289,–,–,–
COc1ccc(S(=O)(=O)N2C(=O)[C@@](c3cnc(OC)nc3OC)(N3C[C@H](O)C[C@H]3C(=O)N(C)C)c3cc(Cl)ccc32)c(OC)c1,–,–,203,366,–,–,–,5.6,45,636,173,–,–,–
COc1ccc(S(=O)(=O)N2C(=O)[C@@](c3cccnc3OC)(N3CCCC3c3nccs3)c3cc(Cl)ccc32)c(OC)c1 (mixture of isomers),–,–,373,476,–,–,–,276,–,–,–,–,–,–
COc1ccc(S(=O)(=O)N2C(=O)[C@@](c3cccnc3OC)(N3CCCC3c3ccccc3)c3cc(Cl)ccc32)c(OC)c1 (mixture of isomers),–,–,–,–,–,–,–,> 10000,–,–,–,–,–,–
COc1ccc(S(=O)(=O)N2C(=O)[C@@](c3ccc(CN4CCN(C)CC4)cc3OC)(N3CCC[C@H]3C(=O)N(C)C)c3cc(Cl)ccc32)cc1,–,–,378,56,–,–,–,0.04,7,> 1000,15,> 100,> 100,> 100
COc1ccc(S(=O)(=O)N2C(=O)[C@@](c3cc(CN4CCN(C)CC4)ccc3OC)(N3CCC[C@H]3c3ncco3)c3cc(Cl)ccc32)cc1,–,–,76,56,–,–,–,1.3,89,> 1000,231,–,–,–
COc1ccc(S(=O)(=O)N2C(=O)[C@@](c3ccc(CN4CCCC4)cc3OC)(N3CCC[C@H]3C(=O)N(C)C)c3cc(Cl)ccc32)c(OC)c1,–,–,155,117,–,–,–,0.81,45,> 1000,> 1000,–,–,–
COc1ccc(S(=O)(=O)N2C(=O)[C@@](c3cc(CN4CCCC4)ccc3OC)(N3CCC[C@H]3C(=O)N(C)C)c3cc(Cl)ccc32)cc1,–,–,506,101,–,–,–,0.03,17,> 1000,10,> 100,> 100,> 100
COc1ccc(S(=O)(=O)N2C(=O)[C@@](c3ccc(CN4CCCC4)cc3OC)(N3CCC[C@H]3C(=O)N(C)C)c3cc(Cl)ccc32)cc1,–,–,127,106,–,–,–,0.08,28,> 1000,101,> 100,> 100,> 100
COc1ccc(S(=O)(=O)N2C(=O)[C@@](c3cccnc3OC)(N3CCCC3c3ccccn3)c3cc(Cl)ccc32)c(OC)c1 (mixture of isomers),–,–,183,702,–,–,–,786,–,–,–,–,–,–
